Only some compounds are listed: those with a hit (about 5.8% of all), similar ones and a draw of the others.
T cruzi growth-1: T. cruzi proliferation inhibition. inhibition, % at 8.34 µM. T. cruzi beta-gal in NIH3T3, GalScreen luminescence, 90 h. actives 5.9% (n = 77,000). AID 624255;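 active = mean inhibition above about 93%, with at least 55% of replicates each passing it, limit read from the data, passing the limit was not always enough; inconclusive = only one of those two conditions holds; inactive = neither condition holds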
IDH1 mut inh: inhibitors of human IDH1 R132H; O75874; IDH1 R132H reductase, diaphorase/resazurin fluorescence, 60 min; inhibition, % at 10 µM; actives 0.18% (n = 70,000); AID 624101; in the data active = inhibition above about 34%; inconclusive = no clear call, values can overlap the other calls; inactive = below about 11%
Pf Dd2 inh: P. falciparum Dd2 growth inhibition; SYBR Green, 72 h; stronger effect = lower value; AID 1159554; actives 2.3% (n = 94,000); activity change, % at 10 µM; in the data active = activity change below about -80%; inconclusive = no clear call, values can overlap the other calls
GASC1 inh: blocks human GASC-1 (KDM4C) demethylase activity; Q9H3R0; GST-KDM4C 2-372, H3K9me3 peptide, LANCE TR-FRET; inhibition, % at 12.5 µM; actives 0.15% (n = 96,000);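 active = mean replicate inhibition above about 25%, with at least 55% of replicates also reaching it, limit read from the data, passing the limit was not always enough; inconclusive = only one of those two conditions met; inactive = neither condition met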
Target sequence (Q9H3R0 2-372 limits assumed): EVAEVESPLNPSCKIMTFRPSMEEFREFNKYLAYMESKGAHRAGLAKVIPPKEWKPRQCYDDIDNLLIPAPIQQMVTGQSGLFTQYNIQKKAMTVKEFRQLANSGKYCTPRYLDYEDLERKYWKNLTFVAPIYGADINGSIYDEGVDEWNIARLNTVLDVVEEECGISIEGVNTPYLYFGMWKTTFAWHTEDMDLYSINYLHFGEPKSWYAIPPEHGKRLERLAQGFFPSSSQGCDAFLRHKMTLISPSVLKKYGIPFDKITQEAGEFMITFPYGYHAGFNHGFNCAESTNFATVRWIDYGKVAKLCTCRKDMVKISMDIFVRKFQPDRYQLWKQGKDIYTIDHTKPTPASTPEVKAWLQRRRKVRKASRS
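Compound: one test concentration per compound; Material: GST-GASC-1 enzyme fragment 2-372; Amount: GASC-1 enzyme at 10 nM final in reaction; Also added: H3K9me3 peptide substrate, Fe(II), 2-oxoglutarate; Technique: LANCE TR-FRET; Times: 30 min demethylation and 1 h detection at room temperature.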
T cruzi growth-2: Trypanosoma cruzi proliferation inhibition | AID 651739 | actives 72% (n = 5,600) | T. cruzi beta-gal in NIH3T3, GalScreen luminescence, 90 h | shares compounds with T cruzi growth-1 | inhibition, % at 8.35 µM;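 active = mean replicate inhibition above about 95% and at least 55% of replicates individually reaching it, limit read from the data; inconclusive = only one of the two criteria is met; inactive = neither criterion is met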
T cruzi growth-3: inhibitors of T. cruzi proliferation | shares compounds with T cruzi growth-1 | T. cruzi beta-gal in NIH3T3, GalScreen luminescence, 90 h | inhibition, % at 2.09 µM | actives 21% (n = 5,600) | AID 651740;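 active = mean inhibition above about 95%, with at least 55% of replicates also reaching it, limit read from the data; inconclusive = meets just one of the two conditions; inactive = meets neither condition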
3T3 cytotox: kills mouse NIH/3T3 fibroblasts; cytotoxicity (signal decrease), % at 8.35 µM; NIH/3T3 viability, CellTiter-Glo ATP luminescence, 90 h; actives 14% (n = 5,600); shares compounds with T cruzi growth-1;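 active = mean signal decrease across replicates above about 35% based on untreated-well scatter, with enough replicates individually passing, limit read from the data; inconclusive = no rule stated though some were filed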
3T3 cytotox 2: NIH/3T3 (mouse) viability loss | shares compounds with T cruzi growth-1 | NIH/3T3 viability, CellTiter-Glo ATP luminescence, 90 h | inhibition, % at 24.9 µM | actives 56% (n = 5,600) | AID 651744;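 active = mean loss of cell viability signal at or above a set limit, and enough replicates individually reaching it; inconclusive = meets only the mean limit or only the replicate share; inactive = meets neither condition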
A number is an active result; - = inactive; ? = inconclusive; . = no result shown.

SMILES	T cruzi growth-1	IDH1 mut inh	Pf Dd2 inh	GASC1 inh	T cruzi growth-2	T cruzi growth-3	3T3 cytotox	3T3 cytotox 2
CN1c2ccc(-c3ccccc3)cc2[C@@H]2[C@@H](CCN2C(=O)c2ccc3c(c2)OCO3)[C@H]1CO	106	.	-	-	105	108	-	30
C[C@@H]1CN([C@H](C)CO)S(=O)(=O)c2ccc(-c3ccccc3)cc2O[C@@H]1CN(C)S(=O)(=O)c1ccccc1F	122	-	-	-	100	-	-	36
CC(C)(O)C#Cc1ccc([C@H]2[C@@H](CO)N3CCCCN(C(=O)c4cccc(F)c4)C[C@@H]23)cc1	103	.	-	-	105	-	-	-
C[C@@H]1CN([C@@H](C)CO)C(=O)c2cccc(NC(=O)CCCCCC(=O)Nc3ccccc3N)c2O[C@H]1CN(C)S(=O)(=O)c1ccc(Cl)cc1	95.4	.	-	-	-	-	-	-
O=C(C[C@@H]1CC[C@H]2[C@@H](COC[C@H](O)CN2Cc2cccc(C(F)(F)F)c2)O1)NCc1ccc(Cl)cc1	125	.	-	-	110	-	-	28
C=C(C)[C@@H]1CC=C(/C=N/NC(=O)CCCCCC(=O)O)CC1	.	-	.	.	.	.	.	.
CC(=O)N(C)C[C@@H]1[C@@H](c2ccc(-c3ccccc3)cc2)[C@H](CO)N1C(=O)C1CC1	-	.	-	-	.	.	.	.
CC(C)C#Cc1ccc([C@H]2[C@@H](CO)N3CCCCN(S(=O)(=O)Cc4ccccc4)C[C@H]23)cc1	103.2	.	-	-	104.6	-	57.9	104.5
CCCC#Cc1ccc([C@@H]2[C@H](CO)N3CCCCN(C(=O)c4ccc5c(c4)OCO5)C[C@@H]23)cc1	?	.	-	-	106	-	-	103
Cc1cc(NC(=O)CCCN2C(=O)c3cccc4cccc(c34)C2=O)n(-c2ccccc2)n1	.	-	.	.	.	.	.	.
C[C@H](CO)N1C[C@H](C)[C@H](CN(C)Cc2ccc(-c3ccccc3)cc2)Oc2cc(C#CC(C)(C)O)ccc2S1(=O)=O	122	.	-	-	-	116	51	104
CN(C)CC(=O)N1[C@@H](C#N)[C@@H](c2ccc(C#CC3CC3)cc2)[C@@H]1CO	-	.	-	-	.	.	.	.
COc1ccc(-c2ccc([C@@H]3[C@H](C#N)N(C(=O)c4cccc(F)c4)[C@H]3CO)cc2)cc1	103.3	.	-	-	105.3	-	-	30.7
C[C@H](CO)N1C[C@H](C)[C@H](CN(C)Cc2cccc(C(F)(F)F)c2)Oc2ncc(C#Cc3ccccc3)cc2C1=O	98.9	-	-	-	101.8	-	-	30.6
O=C(O)CSc1nc2ccccc2n1CC(=O)O	.	-	.	.	.	.	.	.
CCN(CC(=O)Nc1cccc(SC)c1)S(=O)(=O)c1ccc2ccccc2c1	.	-	.	.	.	.	.	.
COc1cccc(NC(=O)N(C)C[C@H]2Oc3cc(-c4ccccc4F)ccc3S(=O)(=O)N([C@H](C)CO)C[C@H]2C)c1	96	.	-	.	110	-	-	-
CC(C)CC#Cc1cnc2c(c1)C(=O)N([C@H](C)CO)C[C@@H](C)[C@@H](CN(C)Cc1ccc(F)cc1)O2	-	-	-	-	.	.	.	.
O=C(CSc1nnc(Nc2ccccc2)n1-c1ccccc1)Nc1ccc2c(c1)COC2=O	.	-	.	.	.	.	.	.
CCc1ccccc1NC(=O)CSc1nnc(-c2cccc(OC)c2)n1C	.	-	.	.	.	.	.	.
CN1C(=O)c2cc(NC(=O)Cc3cccs3)ccc2OC[C@@H]2O[C@H](CC(=O)N[C@H]3CCN(Cc4ccccc4)C3)CC[C@@H]21	-	.	.	-	.	.	.	.
OC[C@@H]1[C@H](c2ccc(/C=C/c3ccccc3)cc2)[C@H]2CN(CCC(F)(F)F)CCCCN12	101	.	-	.	-	107	73	105
COCCN(C[C@@H]1[C@@H](c2ccccc2)[C@H](CO)N1C(C)=O)C(=O)c1ccccc1	-	.	-	-	.	.	.	.
CNC(=O)C[C@@H]1CC[C@H]2[C@@H](COc3ccc(NC(=O)c4ccc5c(c4)OCO5)cc3C(=O)N2C)O1	111	.	-	-	-	-	-	-
